Assay results published in ChEMBL document CHEMBL1130213, “Synthesis and pharmacological characterization of aminocyclopentanetricarboxylic acids: new tools to discriminate between metabotropic glutamate receptor subtypes” (J Med Chem, 1997).

Tests used:
[1] = target: T1, Metabotropic glutamate receptor 2 (Homo sapiens, UniProt Q14416); assay: Agonist activity against Metabotropic glutamate receptor 2 expressed in HEK 293 cells was evaluated by measuring total inositol phosphate accumulation; assay type: functional, cell-based, HEK293
Outline: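 HEK 293 cells in DMEM with 10% fetal calf serum, electroporated with receptor plasmid (mGluR1a 0.3 μg, or mGluR2 2 μg co-expressed with Gqi9). Cells labeled overnight with [3H]myo-inositol, then stimulated 30 min with agonist in 10 mM LiCl. IP produced expressed over membrane radioactivity. Basal taken with glutamate pyruvate transaminase (1 unit/mL) plus 2 mM pyruvate. EC50 from logistic fit; triplicates.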
Target sequence in this assay (Q14416 whole entry): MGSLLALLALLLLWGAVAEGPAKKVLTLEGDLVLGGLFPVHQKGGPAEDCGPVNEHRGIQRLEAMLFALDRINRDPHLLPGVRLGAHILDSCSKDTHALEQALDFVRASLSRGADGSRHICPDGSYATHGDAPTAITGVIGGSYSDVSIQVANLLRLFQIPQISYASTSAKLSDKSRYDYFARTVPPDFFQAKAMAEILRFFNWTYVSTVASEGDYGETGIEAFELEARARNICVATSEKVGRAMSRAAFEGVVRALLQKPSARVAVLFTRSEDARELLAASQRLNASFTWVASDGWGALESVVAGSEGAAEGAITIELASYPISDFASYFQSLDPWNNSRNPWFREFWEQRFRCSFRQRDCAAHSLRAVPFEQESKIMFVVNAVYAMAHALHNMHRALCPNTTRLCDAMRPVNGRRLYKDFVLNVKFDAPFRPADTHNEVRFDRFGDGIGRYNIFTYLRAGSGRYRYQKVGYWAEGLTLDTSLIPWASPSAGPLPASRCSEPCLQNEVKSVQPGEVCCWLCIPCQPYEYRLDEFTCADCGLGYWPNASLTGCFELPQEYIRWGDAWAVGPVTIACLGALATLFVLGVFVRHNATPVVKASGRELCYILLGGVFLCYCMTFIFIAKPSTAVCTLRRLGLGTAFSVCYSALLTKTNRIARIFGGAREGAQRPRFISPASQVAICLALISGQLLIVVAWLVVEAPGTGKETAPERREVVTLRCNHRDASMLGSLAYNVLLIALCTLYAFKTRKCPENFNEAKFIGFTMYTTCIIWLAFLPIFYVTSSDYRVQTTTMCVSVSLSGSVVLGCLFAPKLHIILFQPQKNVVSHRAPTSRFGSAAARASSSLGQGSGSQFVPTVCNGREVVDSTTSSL

[2] = target: Metabotropic glutamate receptor 1 (Homo sapiens, UniProt Q13255); assay: Agonist activity against Metabotropic glutamate receptor 1 expressed in HEK 293 cells was evaluated by measuring total inositol phosphate accumulation; No effect at 1 mM; assay type: functional, cell-based; conditions: hek293
[3] = target: T1, Metabotropic glutamate receptor 2; assay: Agonist activity against Metabotropic glutamate receptor 2 expressed in HEK 293 cells was evaluated by measuring total inositol phosphate accumulation; No effect at 1 mM; assay type: functional, cell-based; conditions: hek293
Target sequence in this assay (Q14416 whole entry): as above

[4] = target: T2, Metabotropic glutamate receptor 4 (Homo sapiens, UniProt Q14833); assay: Agonist activity against Metabotropic glutamate receptor 4 expressed in HEK 293 cells was evaluated by measuring total inositol phosphate accumulation; No effect at 1 mM; assay type: functional, cell-based; conditions: hek293
[5] = target: T2, Metabotropic glutamate receptor 4; assay: Agonist activity against Metabotropic glutamate receptor 4 expressed in HEK 293 cells was evaluated by measuring total inositol phosphate accumulation; assay type: functional, cell-based, HEK293
[6] = target: T1, Metabotropic glutamate receptor 2; assay: Antagonist activity against Metabotropic glutamate receptor 2 expressed in HEK 293 cells was evaluated by measuring total inositol phosphate accumulation; No effect at 1 mM; assay type: functional, cell-based; conditions: HEK293
Target sequence in this assay (Q14416 19-872 limits assumed): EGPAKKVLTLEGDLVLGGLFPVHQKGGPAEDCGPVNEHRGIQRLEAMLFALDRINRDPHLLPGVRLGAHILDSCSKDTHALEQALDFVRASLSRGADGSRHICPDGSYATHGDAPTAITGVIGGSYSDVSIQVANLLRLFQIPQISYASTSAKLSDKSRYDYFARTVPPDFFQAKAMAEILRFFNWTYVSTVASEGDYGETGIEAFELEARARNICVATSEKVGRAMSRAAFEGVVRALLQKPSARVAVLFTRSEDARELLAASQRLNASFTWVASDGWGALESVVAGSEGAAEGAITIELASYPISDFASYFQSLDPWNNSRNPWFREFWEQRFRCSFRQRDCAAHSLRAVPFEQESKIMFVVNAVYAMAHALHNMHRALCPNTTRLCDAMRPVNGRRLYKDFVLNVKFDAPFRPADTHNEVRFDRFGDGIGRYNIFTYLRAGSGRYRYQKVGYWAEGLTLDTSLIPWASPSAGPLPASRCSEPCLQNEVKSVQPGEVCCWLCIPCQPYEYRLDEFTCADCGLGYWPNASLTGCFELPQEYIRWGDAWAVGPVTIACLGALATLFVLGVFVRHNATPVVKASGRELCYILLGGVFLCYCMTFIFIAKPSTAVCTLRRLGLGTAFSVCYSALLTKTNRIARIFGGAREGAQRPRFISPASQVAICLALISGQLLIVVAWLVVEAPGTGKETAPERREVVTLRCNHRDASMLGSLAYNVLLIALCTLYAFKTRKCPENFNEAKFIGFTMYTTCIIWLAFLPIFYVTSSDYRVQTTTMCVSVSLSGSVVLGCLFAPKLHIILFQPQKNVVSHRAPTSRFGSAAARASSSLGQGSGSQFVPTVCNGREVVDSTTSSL

T2 sequence (Q14833 whole entry): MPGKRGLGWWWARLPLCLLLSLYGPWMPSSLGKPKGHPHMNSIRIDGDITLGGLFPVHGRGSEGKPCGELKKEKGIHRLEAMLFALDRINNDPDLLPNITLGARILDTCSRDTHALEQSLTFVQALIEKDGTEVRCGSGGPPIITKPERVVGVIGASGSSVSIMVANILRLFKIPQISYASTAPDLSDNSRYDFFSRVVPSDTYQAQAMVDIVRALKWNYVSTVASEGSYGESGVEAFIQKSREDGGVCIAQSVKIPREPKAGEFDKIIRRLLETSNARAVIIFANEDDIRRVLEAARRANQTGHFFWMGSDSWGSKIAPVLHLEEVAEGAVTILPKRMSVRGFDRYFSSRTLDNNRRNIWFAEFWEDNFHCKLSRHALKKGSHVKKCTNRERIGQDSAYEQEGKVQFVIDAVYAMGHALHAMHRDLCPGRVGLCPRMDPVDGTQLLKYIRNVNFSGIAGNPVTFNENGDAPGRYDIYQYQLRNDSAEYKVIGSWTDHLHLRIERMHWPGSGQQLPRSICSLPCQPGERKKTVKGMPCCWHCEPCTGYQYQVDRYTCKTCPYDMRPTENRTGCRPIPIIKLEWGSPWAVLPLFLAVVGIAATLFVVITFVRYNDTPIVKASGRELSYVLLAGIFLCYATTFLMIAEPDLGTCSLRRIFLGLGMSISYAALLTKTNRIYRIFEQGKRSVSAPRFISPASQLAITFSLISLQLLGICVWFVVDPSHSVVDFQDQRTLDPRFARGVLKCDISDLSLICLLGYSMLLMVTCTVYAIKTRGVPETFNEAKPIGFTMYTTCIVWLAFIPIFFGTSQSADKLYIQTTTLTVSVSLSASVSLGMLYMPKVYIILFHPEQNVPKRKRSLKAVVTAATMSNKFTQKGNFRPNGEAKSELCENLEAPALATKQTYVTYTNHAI
Sequence of Metabotropic glutamate receptor 1 (Q13255 whole entry): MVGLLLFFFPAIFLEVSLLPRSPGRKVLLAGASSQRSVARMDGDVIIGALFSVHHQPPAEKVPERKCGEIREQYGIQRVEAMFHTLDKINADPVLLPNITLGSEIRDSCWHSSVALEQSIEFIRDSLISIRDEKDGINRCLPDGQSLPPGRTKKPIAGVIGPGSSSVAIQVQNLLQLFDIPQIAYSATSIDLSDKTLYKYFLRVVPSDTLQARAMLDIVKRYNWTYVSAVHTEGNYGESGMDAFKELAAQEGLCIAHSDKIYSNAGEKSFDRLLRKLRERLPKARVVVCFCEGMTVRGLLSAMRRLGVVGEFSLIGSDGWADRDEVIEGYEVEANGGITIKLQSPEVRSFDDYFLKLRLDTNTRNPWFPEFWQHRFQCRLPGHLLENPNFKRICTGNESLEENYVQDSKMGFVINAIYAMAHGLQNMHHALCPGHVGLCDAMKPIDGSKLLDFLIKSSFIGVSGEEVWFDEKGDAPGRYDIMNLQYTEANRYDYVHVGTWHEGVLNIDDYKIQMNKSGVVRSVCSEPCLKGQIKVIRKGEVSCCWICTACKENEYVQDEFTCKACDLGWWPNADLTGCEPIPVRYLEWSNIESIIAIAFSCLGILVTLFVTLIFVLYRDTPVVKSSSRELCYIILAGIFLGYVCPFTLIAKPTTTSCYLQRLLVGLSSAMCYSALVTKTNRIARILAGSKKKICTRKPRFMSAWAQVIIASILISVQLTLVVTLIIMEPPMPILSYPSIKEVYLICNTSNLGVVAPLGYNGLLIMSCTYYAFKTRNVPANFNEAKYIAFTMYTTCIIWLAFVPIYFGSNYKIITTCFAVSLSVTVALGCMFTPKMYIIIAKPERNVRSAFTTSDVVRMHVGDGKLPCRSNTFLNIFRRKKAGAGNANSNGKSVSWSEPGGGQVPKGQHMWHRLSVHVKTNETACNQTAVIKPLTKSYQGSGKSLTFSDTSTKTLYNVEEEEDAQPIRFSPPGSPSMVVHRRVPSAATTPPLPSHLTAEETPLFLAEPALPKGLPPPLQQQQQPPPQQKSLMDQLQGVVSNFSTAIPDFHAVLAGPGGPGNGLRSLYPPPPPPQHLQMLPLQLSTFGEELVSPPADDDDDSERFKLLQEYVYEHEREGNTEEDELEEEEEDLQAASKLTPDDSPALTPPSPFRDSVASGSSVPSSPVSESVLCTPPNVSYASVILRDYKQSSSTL

Row | Structure (SMILES) | EC50 [2] | EC50 [3] | EC50 [4] | EC50 [5] [µM] | Kb [6] | EC50 [1] [µM]
1 | N[C@@]1(C(=O)O)CC[C@H](C(=O)O)C1 |  |  |  |  |  | 13
2 | N[C@@]1(C(=O)O)CC[C@@H](C(=O)O)C1 |  |  |  |  |  | 18
3 | N[C@]1(C(=O)O)CC[C@H](C(=O)O)C1 |  |  |  |  |  | 110
4 | N[C@]1(C(=O)O)CC[C@@H](C(=O)O)C1 |  |  | No effect |  |  | > 1000

Now from value to molecule, other results behind:

Row | EC50 [2] | EC50 [3] | EC50 [4] | EC50 [5] [µM] | Kb [6] | Structure (SMILES) | EC50 [1] [µM]
5 | No effect | No effect | No effect |  |  | NC1(C(=O)O)C[C@@H](C(=O)O)[C@H](C(=O)O)C1 | 
6 | No effect | No effect |  | 40 |  | NC1(C(=O)O)CC(C(=O)O)C(C(=O)O)C1 (racemic) | 
7 | No effect | No effect |  | 7.2 | No effect | N[C@@]1(C(=O)O)C[C@H](C(=O)O)[C@H](C(=O)O)C1 | 
8 | No effect | No effect | No effect |  |  | N[C@]1(C(=O)O)C[C@H](C(=O)O)[C@H](C(=O)O)C1 | 
9 | No effect | No effect |  | 8.8 |  | NC1(C(=O)O)C[C@H](C(=O)O)[C@@H](C(=O)O)C1 | 
